Columns and labels:
[1] = Therapeutic index, ratio of ED50 for induction of catalepsy in po dosed mouse to ED50 for antipsychotic activity in po dosed mouse assessed as suppression of apomorphine-induced climbing; type: toxicity, organism-based; details: in vivo, read-out: Ratio ED50
In short: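 Therapeutic index is the catalepsy ED50 divided by the efficacy ED50 from the apomorphine climbing or MK-801 hyperactivity model. All were oral dosing in mice, vehicle 30% PEG 400.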

[2] = biological target: T1, 5-hydroxytryptamine receptor 2C (Homo sapiens, UniProt P28335); assay: Binding affinity to 5HT2C receptor (unknown origin)
T1 sequence (P28335 whole entry): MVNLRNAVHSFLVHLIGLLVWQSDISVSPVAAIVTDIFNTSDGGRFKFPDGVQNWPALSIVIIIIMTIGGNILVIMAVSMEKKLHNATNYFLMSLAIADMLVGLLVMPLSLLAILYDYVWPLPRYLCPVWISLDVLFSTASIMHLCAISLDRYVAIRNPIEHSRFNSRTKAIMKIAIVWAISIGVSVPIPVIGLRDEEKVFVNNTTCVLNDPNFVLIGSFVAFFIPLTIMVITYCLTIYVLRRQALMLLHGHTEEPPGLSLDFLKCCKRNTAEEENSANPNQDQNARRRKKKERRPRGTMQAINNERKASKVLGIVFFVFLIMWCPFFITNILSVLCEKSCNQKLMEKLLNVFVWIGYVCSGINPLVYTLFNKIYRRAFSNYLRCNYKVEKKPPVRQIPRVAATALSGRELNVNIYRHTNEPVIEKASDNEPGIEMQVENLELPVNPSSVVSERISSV
In short: (§1)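 Radioligand displacement binding. Ki is the mean ± SEM of three experiments.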

[3] = biological target: T2, Adrenergic receptor alpha-1 (Homo sapiens, UniProt P35348+P25100+P35368); assay: Binding affinity to alpha1 adrenergic receptor (unknown origin); type: protein assay
T2 sequence (P35348 whole entry): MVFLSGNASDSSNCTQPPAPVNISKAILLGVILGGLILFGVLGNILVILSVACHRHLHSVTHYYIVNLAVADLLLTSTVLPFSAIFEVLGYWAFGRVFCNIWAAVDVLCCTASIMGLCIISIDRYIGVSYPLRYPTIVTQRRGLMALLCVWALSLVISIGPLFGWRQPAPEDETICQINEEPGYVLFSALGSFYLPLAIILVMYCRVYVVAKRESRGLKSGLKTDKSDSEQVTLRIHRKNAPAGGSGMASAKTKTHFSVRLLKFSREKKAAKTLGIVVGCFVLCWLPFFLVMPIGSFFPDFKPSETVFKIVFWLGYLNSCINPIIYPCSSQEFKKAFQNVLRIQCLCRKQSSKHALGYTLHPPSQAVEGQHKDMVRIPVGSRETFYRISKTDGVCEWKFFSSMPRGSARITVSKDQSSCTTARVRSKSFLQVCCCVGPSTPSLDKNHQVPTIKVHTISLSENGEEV
T2 sequence (P25100 whole entry): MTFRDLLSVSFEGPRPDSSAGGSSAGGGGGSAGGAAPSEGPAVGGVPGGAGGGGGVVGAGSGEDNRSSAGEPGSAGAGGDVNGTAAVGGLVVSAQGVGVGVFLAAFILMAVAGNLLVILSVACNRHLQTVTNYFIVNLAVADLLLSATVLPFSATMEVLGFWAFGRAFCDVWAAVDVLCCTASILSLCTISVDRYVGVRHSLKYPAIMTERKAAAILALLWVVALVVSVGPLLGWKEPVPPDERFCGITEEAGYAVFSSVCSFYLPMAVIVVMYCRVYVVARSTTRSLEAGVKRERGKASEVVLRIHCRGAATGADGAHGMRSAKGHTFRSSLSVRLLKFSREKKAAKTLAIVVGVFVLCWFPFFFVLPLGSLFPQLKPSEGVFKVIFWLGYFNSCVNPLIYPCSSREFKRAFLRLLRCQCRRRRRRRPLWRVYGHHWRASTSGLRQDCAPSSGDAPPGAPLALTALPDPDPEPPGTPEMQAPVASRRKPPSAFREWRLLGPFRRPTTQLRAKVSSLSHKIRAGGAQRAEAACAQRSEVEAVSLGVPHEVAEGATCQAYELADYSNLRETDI
T2 sequence (P35368 whole entry): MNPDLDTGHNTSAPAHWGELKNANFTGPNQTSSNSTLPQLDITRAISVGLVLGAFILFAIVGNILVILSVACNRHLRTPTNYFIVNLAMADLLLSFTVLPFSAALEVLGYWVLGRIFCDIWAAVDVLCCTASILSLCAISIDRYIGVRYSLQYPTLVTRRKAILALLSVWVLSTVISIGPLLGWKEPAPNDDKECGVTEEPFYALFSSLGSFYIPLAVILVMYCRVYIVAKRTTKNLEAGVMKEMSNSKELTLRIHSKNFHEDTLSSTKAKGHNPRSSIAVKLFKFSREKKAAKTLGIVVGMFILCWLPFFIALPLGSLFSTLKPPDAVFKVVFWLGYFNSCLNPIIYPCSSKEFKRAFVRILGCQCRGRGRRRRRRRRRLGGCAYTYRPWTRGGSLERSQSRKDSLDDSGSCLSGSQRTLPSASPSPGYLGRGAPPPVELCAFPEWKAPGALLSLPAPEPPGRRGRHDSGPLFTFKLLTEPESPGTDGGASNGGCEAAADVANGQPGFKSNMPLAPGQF

[4] = biological target: T3, 5-hydroxytryptamine receptor 1A (Homo sapiens, UniProt P08908); assay: Binding affinity to 5HT1A receptor (unknown origin); in short: as §1
T3 sequence (P08908 whole entry): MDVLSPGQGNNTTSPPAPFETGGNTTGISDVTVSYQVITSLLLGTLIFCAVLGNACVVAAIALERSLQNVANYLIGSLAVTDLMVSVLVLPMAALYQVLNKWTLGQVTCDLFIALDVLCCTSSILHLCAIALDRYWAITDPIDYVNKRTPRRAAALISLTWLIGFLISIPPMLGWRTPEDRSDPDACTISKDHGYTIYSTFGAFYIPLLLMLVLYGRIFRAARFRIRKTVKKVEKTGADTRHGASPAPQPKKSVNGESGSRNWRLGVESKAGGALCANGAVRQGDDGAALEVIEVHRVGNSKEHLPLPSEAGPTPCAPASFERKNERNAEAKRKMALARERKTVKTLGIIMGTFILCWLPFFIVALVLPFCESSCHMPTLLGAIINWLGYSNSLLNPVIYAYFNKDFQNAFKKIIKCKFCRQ

With CC(=O)Nc1ccc(OCCCN2CCC(c3noc4cc(F)ccc34)CC2)cc1 the selectivity ratio [1] was 90, the Ki [2] was 1990 nM and the Ki [3] was 3296 nM. For the same compound, the Ki [4] was 3.5 nM.
